According to the EternaBench riboswitch data:

Tested on: MS2 coat protein
Assay: apparent Kd, MS2 coat protein; higher = weaker binding; RNA-MaP array; FMN 200 µM where present
In short: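 Two titrations, one without ligand and one with constant ligand, were run with SNAP-549-labelled MS2 coat protein from 0.7 or 1.5 nM, doubling to 3 µM. The targets were designs transcribed by stalled E. coli RNA polymerase on Illumina sequencing-chip clusters, in 100 mM Tris-HCl pH 7.5, 80 mM KCl, 4 mM MgCl2, BSA, DTT, yeast tRNA and Tween-20. The apparent Kd is the median of filtered per-cluster binding-curve fits, with green signal normalised to red-channel RNA signal and control-cluster median Fmax.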

[1] = designed as: OFF switch for flavin mononucleotide, no ligand
[2] = ligand present: flavin mononucleotide, designed as: OFF switch for flavin mononucleotide
[3] = designed as: ON switch for flavin mononucleotide, no ligand
[4] = ligand present: flavin mononucleotide, designed as: ON switch for flavin mononucleotide

Sequence	apparent Kd [1]	apparent Kd [2]	apparent Kd [3]	apparent Kd [4]
GGGCCCGGAGGAUAUACAAUCCCGGGUUGAAAGGCCCGGGUACAUGAGGAUCACCCAUGUAGAAGGUUGGGCCC	14.2 nM	17.3 nM		
CGGCAUCAUGUAGGAUAUGCGUGGCGAAGCUAUGCAGAAGGACAUGAGGAUCACCCAUGUCUUACUGUGCGUACACAGUUGCCG	6.29 nM	11.2 nM		
GUAAAGUGAGGAUAUGGUAAUUUAAUUAUUAAUUAAUUAAUCCAGAAGGCACAUGAGGAUCACCCAUGUAAAUG	31.9 nM	63 nM		
CGUGUUAUCGAAGGAUAUGGAUACAUGAGGAUCACCCAUGUAUAUUUUGUGAUCAAGUUUAAGAUCCAGAAGGUCGUAUACACG	54.9 nM	119 nM		
ACAAGAUCAGGAUAUACAUGAGGAUCACCCAUGUAUAUCAAAAAGGGACUUUCUUAAUGUAGAAGGGAUCUUGU	13.3 nM	12.8 nM		
UGUUGUAUUACAGGAUAUCUAGUAUGUUUAUUUAGAGAAGGGUAUUCACAUGAGGAUCACCCAUGUAUAUACGAGGAAGUUGUG			39.1 nM	42.5 nM
AGACUGAAUGUUAGGAUAUGGUUUCGGGUCUCGGACCAGAAGGAACAUGAGGAUCACCCAUGUGCCGUGGUUGU	29 nM	153 nM		
GGAAAGUGAGGAUAUGGUAAUUUAAUUAUUAAUUAAUUAAUCCAGAAGGCACAUGAGGAUCACCCAUGUAAAGG	35.9 nM	61.4 nM		
UCGGCGCGAGGAUAUACGUUUGCGCGUUUUCGUUUGCGCGUACAUGAGGAUCACCCAUGUAGAAGGCGCGCGGC	13.1 nM	13.4 nM		
ACAAGUUCACAUGAGGAUCACCCAUGUGGUCGCUAAUAUACCAGAAGGGUGGGUCCUAAUGAUGUACAGGAUAUGGAGUAGGCG			198 nM	81.7 nM
GAGCUGACAAUAAAUAACUCAAAUACAUGAGGAUCACCCAUGUAGGAUAUGCAGUGGAAUACACUGCAGAAGGACAUAGUCAGC	13.4 nM	21.8 nM		
CUUAGACAUGAGGAUCACCCAUGUGAGGAUAUGAUGCGAAUAAAGAAAGAAGAAAGCAUCAGAAGGCACAUAUG	115 nM	349 nM		
UUAUGCUUUGAGAAGGUUCAAACUACAUAUUGCGCACAUGAGGAUCACCCAUGUUGGUGAAUAAGAAAGGAUAUUAGACUGUGC	267 nM	165 nM		
CAUCUUGUGUGAGGAUAUAAUGAUAAGAGGACAUUAGAAGGCACAUGAGGAUCACCCAUGUGGCCAGGUCGGCGGCUCCAUAUA	11.4 nM	17.3 nM		
GUUAUACAUGAGGAUCACCCAUGUCAAUGUAGUCGAGGAUAUGGGUAGCUAUGAGGCGUACUAGAAGGCGAGGAGU			77.8 nM	160 nM
UAAUAAUUAUGAGGAUAUAUACAACAUGAGGAUCACCCAUGUACCCAUGUAGUAGAAGGCAUAUUUUUAGUUAAUAACAUAACU			75.2 nM	31.1 nM
GGUUGGCGAGGAUAUACAUGAGGAUCACCCAUGUGGUCCUGCGGUGGUAUCGCCCUUUGUAGAAGGCGCGGGUC	112 nM	117 nM		
CCAUGGAAUGUAGGAUAUGUCUGACAAAGUCAGACAGAAGGACAUGAGGAUCACCCAUGUAGGAAACAACCACAUAAACCAUGG	6.83 nM	7.08 nM		
UGUCGGAGCAGAGGAUAUUACAUGAGGAUCACCCAUGUAUGAACCAAUAGCUGGAAACAGCAAUGUAAGAAGGCUGCUCCCACA	12 nM	138 nM		
ACUUGCUUGCAGAAGGGUGACAUGAGGAUCACCCAUGUAGCGGGCCGGCGUAAAGUCAGCGCGCCACAGGAUAUGCAGGCCUCG			25.2 nM	58.5 nM
CAAGCGGGAGGAUAUACAGGGUUGUCCGAAAAUCGCCAGCCACAUGAGGAUCACCCAUGUAGAAGGCCUAUAGA	53 nM	23.9 nM		
ACUGUGCAUUAGAAGGGUGCGCGGCAAUCGCGCACAGGAUAUGAUGACAUGAGGAUCACCCAUGUCUGUGUCACCUGGGUGUCG	13.3 nM	83.8 nM		
CGUGCGUAUGUGAGGAUAUGCUGGUCCUUGGAUCGGCAGAAGGCACAUGAGGAUCACCCAUGUGGUGUCGUUCG	219 nM	31.6 nM		
AUCAGCUCGUCAGGAUAUACGUCACUGCGUCAGCAGUGUGGUAAGUUCACAUGAGGAUCACCCAUGUAGAAGGGACGAGCUGAU	4.98 nM	7.14 nM		
GGGUACAUCGGAGGAUAUCAUGUAAAUACAUGAGGAUCACCCAUGUCGAUGGAGCCAUCGGAGAUUGAGAAGGCCGAUGUACCG			14.3 nM	5.63 nM
AGGAAACAUGAGGAUCACCCAUGUGAGGAUAUUUGAAAGAAAAGAAAAGAAAGAAGAAGAAGAAGGCACAAGAA	32.4 nM	35.5 nM		
AACGCUAAAGGAUAUACAUGAGGAUCACCCAUGUUGAGGAAGGUUAGAUGAGGAGUAAGUAGAAGGUUAGACGA	29.2 nM	25.7 nM		
UUACAGUGCGGGUAGGAUAUGUAGGGUGGUACAUGAGGAUCACCCAUGUAUCCACCCUUCGACCGGCAGAAGGGCCUGUCACUAC			17.1 nM	20.5 nM
